# From ChEMBL document CHEMBL1137146, “Thiourea inhibitors of herpesviruses. Part 3: Inhibitors of varicella zoster virus” (Bioorg Med Chem Lett, 2004)
# System: Human alphaherpesvirus 3
# Test: inhibitory concentration against Varicella zoster virus
# Assay type: functional, organism-based
# Conditions: not given
# Outline: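 Compounds serially diluted and tested in duplicate against VZV. IC50 obtained by curve fitting with a sigmoidal Hill slope (0–100) model. The rest of the assay procedure follows earlier published work and is not given here.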
row,IC50 [nM],Structure (SMILES)
1,700,C[C@@H](NC(=S)Nc1ccc(NC(=O)c2ccccc2F)cc1)c1ccccc1 (stereo in doubt; 9)
2,> 19100,C[C@@H](NC(=S)Nc1ccc(NC(=O)c2ccccc2F)cc1)c1ccccc1 (stereo in doubt; 10)
3,130,C[C@@H](NC(=S)Nc1ccc(NC(=O)c2ccccc2F)cc1)c1ccc(Br)cc1 (stereo in doubt; 11)
4,49100,C[C@@H](NC(=S)Nc1ccc(NC(=O)c2ccccc2F)cc1)c1ccc(Br)cc1 (stereo in doubt; 12)

# Same assay, conditions: Human alphaherpesvirus 3
row,IC50 [nM],Structure (SMILES)
1,110,CC(/N=C(\S)Nc1ccc(NC(=O)c2ccccc2F)c(C#N)c1)c1cc2ccccc2o1 (stereo not drawn)
2,600,CC(/N=C(\S)Nc1ccc(NC(=O)c2ccccc2F)cc1)c1ccc(F)cc1 (stereo not drawn)
3,70,CC(/N=C(\S)Nc1cc(Br)c(NC(=O)c2ccccc2F)c(Br)c1)c1ccc(F)cc1 (stereo not drawn)
4,30,CC(NC(=O)Nc1ccc(NC(=O)c2ccccc2F)c(C#N)c1)c1ccc(F)cc1 (stereo not drawn)
5,110,CC(/N=C(\S)Nc1ccc(NC(=O)c2ccccc2F)c(C#N)c1)c1ccc(F)cc1 (stereo not drawn)
6,180,CC(/N=C(\S)Nc1ccc(NC(=O)c2cc3ccccc3cn2)cc1)c1ccc(F)cc1 (stereo not drawn)
7,110,CC(NC(=O)Nc1ccc(NC(=O)c2ccccc2F)c(C#N)c1)c1cc2ccccc2o1 (stereo not drawn)
8,210,CC(/N=C(\S)Nc1ccc(NC(=O)c2ccccc2F)cc1)c1ccc(Cl)cc1 (stereo not drawn)
9,90,CC(/N=C(\S)Nc1ccc(NC(=O)c2ccc3ccccc3n2)cc1)c1ccc(F)cc1 (stereo not drawn)
10,1540,COc1cc(NC(=O)c2ccccc2F)ccc1/N=C(\S)NC(C)c1ccc(F)cc1 (stereo not drawn)
11,120,Cc1cc(N/C(S)=N/C(C)c2ccc(F)cc2)ccc1NC(=O)c1ccccc1F (stereo not drawn)
12,990,Cc1cc(NC(=O)c2ccccc2F)ccc1N/C(S)=N/C(C)c1ccc(F)cc1 (stereo not drawn)
13,1370,CC(/N=C(\S)Nc1ccc(NC(=O)c2ccccc2F)cc1Cl)c1ccc(F)cc1 (stereo not drawn)
14,9480,CC(/N=C(\S)Nc1ccc(NC(=O)c2ccccc2F)cc1)c1c[nH]c2ccccc12 (stereo not drawn)
15,9700,CC(C)(/N=C(\S)Nc1ccc(NC(=O)c2ccccc2F)cc1)c1ccccc1
16,1300,CC(NC(=S)Nc1ccc(NC(=O)c2ccccc2F)cc1)c1ccccc1 (stereo not drawn)
17,180,CC(/N=C(\S)Nc1ccc(NC(=O)c2ccccc2F)cc1)c1cc2ccccc2o1 (stereo not drawn)
18,190,CC(/N=C(\S)Nc1ccc(-c2cc(-c3ccnc4ccccc34)no2)cc1)c1ccc(F)cc1 (stereo not drawn)
19,4510,CC(/N=C(\S)Nc1ccc(NC(=O)c2ccccc2F)cc1)c1ccc2ccccc2c1 (stereo not drawn)
20,> 26300,O=C(Nc1ccc(N/C(S)=N/Cc2ccccc2)cc1)c1ccccc1F
21,> 17600,CCC(/N=C(\S)Nc1ccc(NC(=O)c2ccccc2F)cc1)c1ccc(F)cc1 (stereo not drawn)
22,570,CCOc1cc(N/C(S)=N/C(C)c2ccc(F)cc2)ccc1NC(=O)c1ccccc1F (stereo not drawn)
23,190,CC(/N=C(\S)Nc1ccc(-c2cc(Cc3ccccc3)no2)cc1)c1ccc(F)cc1 (stereo not drawn)
24,60,CC(/N=C(\S)Nc1ccc(NC(=O)c2ccccc2F)c(C(F)(F)F)c1)c1ccc(F)cc1 (stereo not drawn)
25,420,CC(NC(=S)Nc1ccc(NC(=O)c2ccccc2F)cc1)c1ccc(Br)cc1 (stereo not drawn)
26,90,COc1cc(N/C(S)=N/C(C)c2ccc(F)cc2)ccc1NC(=O)c1ccccc1F (stereo not drawn)
27,960,CC(/N=C(\S)Nc1ccc(NC(=O)c2ccccc2F)cc1)c1ccc(C#N)cc1 (stereo not drawn)
28,190,COc1ccccc1C(=O)Nc1ccc(N/C(S)=N/C(C)c2ccc(F)cc2)cc1 (stereo not drawn)
29,3560,CC(/N=C(\S)Nc1ccc(NC(=O)c2ccccc2F)cc1)c1csc2ccccc12 (stereo not drawn)
